Test results reported in ChEMBL document CHEMBL1150768, “Conformationally constrained analogues of N-(piperidinyl)-5-(4-chlorophenyl)-1-(2,4- dichlorophenyl)-4-methyl-1H-pyrazole-3-carboxamide (SR141716): design, synthesis, computational analysis, and biological evaluations” (J Med Chem, 2008).

Legend:
Cannabinoid receptor 2 [1] = target: T1, Cannabinoid receptor 2 (Homo sapiens, UniProt P34972); assay: Binding affinity to CB2 receptor
In short: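 Human CB2 expressed in CHO-K1 cell membranes, […]. Displacement of tritiated agonist radioligand (ca. 130 Ci/mmol, 7.2 nM) in Tris-HCl/EDTA/MgCl2/BSA buffer at pH 7.4, 1 h at 30 °C. Nonspecific binding with 10 µM unlabeled agonist. Glass-fiber filtration, then liquid scintillation counting. Duplicates, 3-6 independent experiments.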

Cannabinoid receptor 1 [2] = target: T2, Cannabinoid receptor 1 (Homo sapiens, UniProt P21554); assay: Binding affinity to CB1 receptor
T2 sequence (P21554 whole entry): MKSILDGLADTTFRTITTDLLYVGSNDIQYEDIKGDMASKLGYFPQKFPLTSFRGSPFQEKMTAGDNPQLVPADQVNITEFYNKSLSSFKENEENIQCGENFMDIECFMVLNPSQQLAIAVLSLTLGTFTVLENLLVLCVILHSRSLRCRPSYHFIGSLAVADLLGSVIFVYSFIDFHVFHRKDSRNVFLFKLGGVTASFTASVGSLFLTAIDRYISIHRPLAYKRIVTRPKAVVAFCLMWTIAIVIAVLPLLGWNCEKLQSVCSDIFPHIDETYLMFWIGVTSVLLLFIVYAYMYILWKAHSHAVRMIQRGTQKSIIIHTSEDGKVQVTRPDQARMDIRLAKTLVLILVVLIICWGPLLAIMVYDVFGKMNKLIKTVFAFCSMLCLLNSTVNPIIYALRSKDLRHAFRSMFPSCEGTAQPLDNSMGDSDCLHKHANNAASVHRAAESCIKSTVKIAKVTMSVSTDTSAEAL
In short: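 Membranes from HEK-293 cells expressing human CB1. […] incubated with tritiated agonist radioligand (7.2 nM) or [3H]SR141716 (20 nM) in 50 mM Tris-HCl, 1 mM EDTA, 3 mM MgCl2, 5 mg/mL BSA, pH 7.4, for 1 h at 30 °C. Nonspecific binding taken with 10 µM unlabeled ligand. Filtration, then scintillation counting. Duplicates, 3-6 independent experiments.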

Cannabinoid receptor 1 [3] = target: T2, Cannabinoid receptor 1; assay: biochemical; format: cell-based, CHO-K1
Cannabinoid receptor 1 [4] = target: T2, Cannabinoid receptor 1; assay: biochemical; format: cell-based, HEK293
Cannabinoid receptor 2 [5] = target: T1, Cannabinoid receptor 2; assay: Displacement of [3H]CP-55940 from human CB2 receptor expressed in CHO-K1 cells; format: cell-based
In short: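 Human CB2 expressed in CHO-K1 cell membranes, […]. Nonspecific binding with 10 µM unlabeled agonist. Glass-fiber filtration, then liquid scintillation counting. Duplicates, 3-6 independent experiments.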

Homo sapiens = species: Homo sapiens; assay: Selectivity for human CB2 receptor over human CB1 receptor

T1 sequence (P34972 whole entry): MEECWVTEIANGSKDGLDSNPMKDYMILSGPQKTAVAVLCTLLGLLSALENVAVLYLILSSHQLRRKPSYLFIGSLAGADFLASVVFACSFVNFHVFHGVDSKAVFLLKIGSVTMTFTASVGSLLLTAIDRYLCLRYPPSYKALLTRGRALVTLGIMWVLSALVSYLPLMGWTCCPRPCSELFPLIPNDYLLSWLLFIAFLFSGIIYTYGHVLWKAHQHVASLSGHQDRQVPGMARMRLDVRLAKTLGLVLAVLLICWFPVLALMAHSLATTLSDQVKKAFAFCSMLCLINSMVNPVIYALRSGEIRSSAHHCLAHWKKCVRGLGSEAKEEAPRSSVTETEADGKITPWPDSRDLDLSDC

**Q.** What does the source list for `O=C(NN1CCCCC1)c1nn(-c2ccc(Cl)cc2Cl)c2c1CCCc1cc(Cl)ccc1-2`?
**A.** Ki (Cannabinoid receptor 2 [1]): 20 nM; Ki (Cannabinoid receptor 1 [2]): 0.00035 nM; Ki (Cannabinoid receptor 1 [3]): 5.55 nM; Ki (Cannabinoid receptor 1 [4]): 18.4 nM

**Q.** Which results are given for `O=C(NN1CCCCC1)c1nn(-c2ccc(Cl)cc2Cl)c2c1CCCCc1cc(Cl)ccc1-2`?
**A.** Ki (Cannabinoid receptor 1 [3]): 14.7 nM; Ki (Cannabinoid receptor 1 [4]): 40.9 nM; Ki (Cannabinoid receptor 2 [5]): 492 nM

**Q.** With `Cc1c(C(=O)NN2CCCCC2)nn(-c2ccc(Cl)cc2Cl)c1-c1ccc(Cl)cc1Cl` as the compound, how does the Ki (Cannabinoid receptor 1 [3]) read?
**A.** 17.9 nM

**Q.** What about the Ki (Cannabinoid receptor 1 [4]) of the same compound?
**A.** 34.2 nM

**Q.** What about the Ki (Cannabinoid receptor 2 [5]) of the same compound?
**A.** 1040 nM

**Q.** Which results are given for `Cc1cc(Cl)ccc1-c1c(C)c(C(=O)NN2CCCCC2)nn1-c1ccc(Cl)cc1Cl`?
**A.** Ki (Cannabinoid receptor 1 [3]): 5.83 nM; Ki (Cannabinoid receptor 1 [4]): 16.1 nM; Ki (Cannabinoid receptor 2 [5]): 1120 nM

**Q.** Which Ki (Cannabinoid receptor 2 [1]) does the source give for `O=C(NN1CCCCC1)c1nn(-c2ccc(Cl)cc2Cl)c2c1CCc1cc(Cl)ccc1-2` here?
**A.** 230 nM

**Q.** What about the Ki (Cannabinoid receptor 1 [2]) of the same compound?
**A.** 15 nM

**Q.** With `Cc1cc(Cl)ccc1-c1c(C)c(C(=O)NN2CCCCC2)nn1-c1c(Cl)cc(Cl)cc1Cl` as the compound, how does the Ki (Cannabinoid receptor 1 [3]) read?
**A.** 152 nM

**Q.** What about the Ki (Cannabinoid receptor 1 [4]) of the same compound?
**A.** 251 nM

**Q.** And the Ki (Cannabinoid receptor 2 [5])?
**A.** 1780 nM

**Q.** For `Cc1cc(Cl)cc(C)c1-c1c(C)c(C(=O)NN2CCCCC2)nn1-c1ccc(Cl)cc1Cl`, which Ki (Cannabinoid receptor 1 [3]) is on record?
**A.** 116 nM

**Q.** And the Ki (Cannabinoid receptor 1 [4])?
**A.** 194 nM

**Q.** What about the Ki (Cannabinoid receptor 2 [5]) of the same compound?
**A.** 758 nM

**Q.** With `Cc1c(C(=O)NN2CCCCC2)nn2c3ccc(Cl)cc3c3cc(Cl)ccc3c12` as the compound, how does the Ratio (Homo sapiens) read?
**A.** 80

**Q.** How did the Ki (Cannabinoid receptor 1 [3]) turn out when `Cc1c(C(=O)NN2CCCCC2)nn(-c2c(Cl)cc(Cl)cc2Cl)c1-c1ccc(Cl)cc1Cl` was run?
**A.** 148 nM

**Q.** And the Ki (Cannabinoid receptor 1 [4])?
**A.** 261 nM

**Q.** And the Ki (Cannabinoid receptor 2 [5])?
**A.** 1110 nM
